The test system of one series is Plasma. Nature of the series: Plasma protein binding in human by albumin chromatographic method. The series is classed as ADME, cell-free.
Series [1] is described as follows: Antimalarial activity against Plasmodium berghei ANKA NK65 infected in po dosed Swiss Webster mouse assessed as reduction of parasitemia level administered qd for 4 days measured 24 hrs after last dose by light microscopic analysis. Type of series: functional.
Series [2] can be described thus: Antimalarial activity against Plasmodium berghei ANKA NK65 infected in Swiss Webster mouse assessed as reduction of parasitemia level at 2 mg/kg, po qd administered for 4 days measured 24 hrs after last dose by light microscopic analysis. Set-up: scale not given: the % may be the effect or the level left. Type of series: functional. The method, boiled down:
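Female Swiss Webster mice, 8-10 weeks old (20-22 g), infected intraperitoneally with 2 × 10^7 P. berghei NK65 ANKA-infected erythrocytes. Oral doses in CMC vehicle (200 μL), first given 3 h post-infection, then at 24, 48 and 72 h. Parasitemia followed daily from 24 h by light microscopy at 1000× oil immersion, counting ≥10 fields of >100 erythrocytes. Mice losing ≥20% body weight were euthanized.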

This note sets out measurements from ChEMBL document CHEMBL1781999, “Lead optimization of aryl and aralkyl amine-based triazolopyrimidine inhibitors of Plasmodium falciparum dihydroorotate dehydrogenase with antimalarial activity in mice” (J Med Chem, 2011).

A word on the ED50: it is the dose that gives a 50% effect, or the effect in half of the subjects.

Regarding `CCN(CC)CCCC(C)Nc1ccnc2cc(Cl)ccc12` (stereo not drawn) [CHLOROQUINE], in the series with Plasma, the PPB is recorded as 87%. The 50% effective dose (ED50) in series [1] was 1.8 mg/kg. The Activity in series [2] was found to be 50%.
